Source: ChEMBL document CHEMBL1122046, “Quaternary heterocyclylamino beta-lactams: a generic alternative to the classical acylamino side chain” (1982)
In brackets after ≈: the same amount, converted by molar mass.

What was measured:
Type in all cases: functional
Escherichia coli = assay: MIC against aerobic organism Escherichia coli strain 2891; settings: Escherichia coli; read-out: MIC
Procedure, shortened: (§1)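 Agar-dilution MIC in µg/mL against aerobic bacterial strains on tryptocase soy agar, with inoculum applied as spots. Most series used 10^5 cfu per spot, and a later series used 10^4 cfu per spot. In some tables, footnoted strains were instead tested on Mueller-Hinton or nutrient agar. β-Lactamase-producing strains are flagged.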

Klebsiella aerogenes = assay: Minimum inhibitory concentration against aerobic organism Enterobacter aerogenes strain 2906; settings: Klebsiella aerogenes; read-out: MIC; procedure, shortened: as §1
Enterobacter cloacae = assay: Minimum inhibitory concentration against aerobic organism Enterobacter cloacae strain 2646; settings: Enterobacter cloacae; read-out: MIC; procedure, shortened: as §1
Klebsiella pneumoniae = assay: Minimum inhibitory concentration against aerobic organism Klebsiella pneumoniae strain 2882; settings: Klebsiella pneumoniae; read-out: MIC; procedure, shortened: as §1
Morganella morganii = assay: Minimum inhibitory concentration against aerobic organism Morganella morganii strain 2833; settings: Morganella morganii; read-out: MIC; procedure, shortened: as §1
Pseudomonas aeruginosa = assay: Minimum inhibitory concentration against aerobic organism Pseudomonas aeruginosa strain 2835; procedure, shortened: as §1
Proteus mirabilis = assay: Minimum inhibitory concentration against aerobic organism Proteus mirabilis strain 2830; settings: Proteus mirabilis; read-out: MIC; procedure, shortened: as §1
Proteus vulgaris = assay: Minimum inhibitory concentration against aerobic organism Proteus vulgaris strain 2829; settings: Proteus vulgaris; read-out: MIC; procedure, shortened: as §1
[1] = Minimum inhibitory concentration against aerobic organism Salmonella schottmuelleri strain 2837; settings: Salmonella; read-out: MIC; procedure, shortened: as §1
Serratia marcescens = assay: Minimum inhibitory concentration against aerobic organism Serratia marcescens strain 2852; settings: Serratia marcescens; read-out: MIC; procedure, shortened: as §1
Streptococcus pyogenes = assay: Minimum inhibitory concentration against aerobic organism Streptococcus pyogenes strain 3124; settings: Streptococcus pyogenes; read-out: MIC; procedure, shortened: as §1
Staphylococcus aureus = assay: Minimum inhibitory concentration against aerobic organism Staphylococcus aureus strain 2868; settings: Staphylococcus aureus; read-out: MIC; procedure, shortened: as §1
Enterococcus faecalis = assay: Minimum inhibitory concentration against aerobic organism Streptococcus faecalis strain 2864; procedure, shortened: as §1
Shigella = assay: Minimum inhibitory concentration against aerobic organism Shigella species strain 2880; settings: Shigella; read-out: MIC; procedure, shortened: as §1

## CC(C)[n+]1ccc(N[C@@H]2C(=O)N3C(C(=O)[O-])=C(CSc4nnnn4C)CS[C@H]23)cc1
Escherichia coli
  MIC: 0.5 µg/mL (≈ 1.12 µM)
Klebsiella aerogenes
  MIC: 128 µg/mL (≈ 286 µM)
Enterobacter cloacae
  MIC: 32 µg/mL (≈ 71.5 µM)
Klebsiella pneumoniae
  MIC: 16 µg/mL (≈ 35.8 µM)
Morganella morganii
  MIC: > 128 µg/mL
Pseudomonas aeruginosa
  MIC: > 128 µg/mL
Proteus mirabilis
  MIC: 128 µg/mL (≈ 286 µM)
Proteus vulgaris
  MIC: < 0.06 µg/mL
[1]
  MIC: 0.125 µg/mL (≈ 0.279 µM)
Serratia marcescens
  MIC: > 128 µg/mL
Streptococcus pyogenes
  MIC: 1 µg/mL (≈ 2.23 µM)
Staphylococcus aureus
  MIC: 32 µg/mL (≈ 71.5 µM)
Enterococcus faecalis
  MIC: 128 µg/mL (≈ 286 µM)
Shigella
  MIC: 0.5 µg/mL (≈ 1.12 µM)

## Cn1nnnc1SCC1=C(C(=O)[O-])N2C(=O)[C@@H](Nc3cc[n+](COCC(Cl)(Cl)Cl)cc3)[C@H]2SC1
Escherichia coli
  MIC: < 0.06 µg/mL
Klebsiella aerogenes
  MIC: 8 µg/mL (≈ 14.1 µM)
Enterobacter cloacae
  MIC: 0.125 µg/mL (≈ 0.221 µM)
Klebsiella pneumoniae
  MIC: 0.125 µg/mL (≈ 0.221 µM)
Morganella morganii
  MIC: 32 µg/mL (≈ 56.4 µM)
Pseudomonas aeruginosa
  MIC: > 128 µg/mL
Proteus mirabilis
  MIC: 64 µg/mL (≈ 113 µM)
Proteus vulgaris
  MIC: < 0.06 µg/mL
[1]
  MIC: < 0.06 µg/mL
Serratia marcescens
  MIC: 64 µg/mL (≈ 113 µM)
Streptococcus pyogenes
  MIC: < 0.06 µg/mL
Staphylococcus aureus
  MIC: 2 µg/mL (≈ 3.53 µM)
Enterococcus faecalis
  MIC: > 128 µg/mL
Shigella
  MIC: < 0.06 µg/mL

## CC[n+]1ccc(N[C@@H]2C(=O)N3C(C(=O)[O-])=C(CSc4nnnn4C)CS[C@H]23)cc1
Escherichia coli
  MIC: < 0.5 µg/mL
Klebsiella aerogenes
  MIC: 0.5 µg/mL (≈ 1.15 µM)
Enterobacter cloacae
  MIC: 2 µg/mL (≈ 4.61 µM)
Klebsiella pneumoniae
  MIC: 1 µg/mL (≈ 2.31 µM)
Morganella morganii
  MIC: 0.5 µg/mL (≈ 1.15 µM)
Pseudomonas aeruginosa
  MIC: > 128 µg/mL
Proteus mirabilis
  MIC: 2 µg/mL (≈ 4.61 µM)
Proteus vulgaris
  MIC: < 0.06 µg/mL
[1]
  MIC: 4 µg/mL (≈ 9.23 µM)
Serratia marcescens
  MIC: > 128 µg/mL
Streptococcus pyogenes
  MIC: 1 µg/mL (≈ 2.31 µM)
Staphylococcus aureus
  MIC: 64 µg/mL (≈ 148 µM)
Enterococcus faecalis
  MIC: > 128 µg/mL
Shigella
  MIC: < 0.5 µg/mL

## Cn1nnnc1SCC1=C(C(=O)[O-])N2C(=O)[C@@H](Nc3cc[n+](CC(=O)[O-])cc3)[C@H]2SC1.[Na+]
Escherichia coli
  MIC: 4 µg/mL
Klebsiella aerogenes
  MIC: 32 µg/mL
Enterobacter cloacae
  MIC: 64 µg/mL
Klebsiella pneumoniae
  MIC: 8 µg/mL
Morganella morganii
  MIC: > 128 µg/mL
Pseudomonas aeruginosa
  MIC: > 128 µg/mL
Proteus mirabilis
  MIC: 64 µg/mL
Proteus vulgaris
  MIC: 1 µg/mL
[1]
  MIC: 4 µg/mL
Serratia marcescens
  MIC: > 128 µg/mL
Streptococcus pyogenes
  MIC: 2 µg/mL
Staphylococcus aureus
  MIC: 32 µg/mL
Enterococcus faecalis
  MIC: > 128 µg/mL
Shigella
  MIC: 2 µg/mL

## COc1ccc(C[n+]2ccc(N[C@@H]3C(=O)N4C(C(=O)[O-])=C(CSc5nnnn5C)CS[C@H]34)cc2)cc1
Escherichia coli
  MIC: 0.25 µg/mL (≈ 0.476 µM)
Klebsiella aerogenes
  MIC: 4 µg/mL (≈ 7.61 µM)
Enterobacter cloacae
  MIC: 8 µg/mL (≈ 15.2 µM)
Klebsiella pneumoniae
  MIC: 0.5 µg/mL (≈ 0.951 µM)
Morganella morganii
  MIC: 16 µg/mL (≈ 30.4 µM)
Pseudomonas aeruginosa
  MIC: > 64 µg/mL
Proteus mirabilis
  MIC: 16 µg/mL (≈ 30.4 µM)
Proteus vulgaris
  MIC: < 0.06 µg/mL
[1]
  MIC: 0.125 µg/mL (≈ 0.238 µM)
Serratia marcescens
  MIC: 64 µg/mL (≈ 122 µM)
Streptococcus pyogenes
  MIC: < 0.06 µg/mL
Staphylococcus aureus
  MIC: 8 µg/mL (≈ 15.2 µM)
Enterococcus faecalis
  MIC: > 64 µg/mL
Shigella
  MIC: 0.5 µg/mL (≈ 0.951 µM)

## COC(=O)c1c[n+](C)ccc1N[C@@H]1C(=O)N2C(C(=O)[O-])=C(CSc3nnnn3C)CS[C@H]12
Escherichia coli
  MIC: > 128 µg/mL
Klebsiella aerogenes
  MIC: > 128 µg/mL
Enterobacter cloacae
  MIC: > 128 µg/mL
Klebsiella pneumoniae
  MIC: > 128 µg/mL
Morganella morganii
  MIC: > 128 µg/mL
Pseudomonas aeruginosa
  MIC: > 128 µg/mL
Proteus mirabilis
  MIC: > 128 µg/mL
Proteus vulgaris
  MIC: > 128 µg/mL
[1]
  MIC: 128 µg/mL (≈ 268 µM)
Serratia marcescens
  MIC: > 128 µg/mL
Streptococcus pyogenes
  MIC: 32 µg/mL (≈ 67 µM)
Staphylococcus aureus
  MIC: > 128 µg/mL
Enterococcus faecalis
  MIC: > 128 µg/mL
Shigella
  MIC: > 128 µg/mL

## COC[n+]1ccc(N[C@@H]2C(=O)N3C(C(=O)[O-])=C(CSc4nnnn4C)CS[C@H]23)cc1
Escherichia coli
  MIC: 0.125 µg/mL (≈ 0.278 µM)
Klebsiella aerogenes
  MIC: 64 µg/mL (≈ 142 µM)
Enterobacter cloacae
  MIC: 32 µg/mL (≈ 71.2 µM)
Klebsiella pneumoniae
  MIC: 1 µg/mL (≈ 2.22 µM)
Morganella morganii
  MIC: > 128 µg/mL
Pseudomonas aeruginosa
  MIC: > 128 µg/mL
Proteus mirabilis
  MIC: 64 µg/mL (≈ 142 µM)
Proteus vulgaris
  MIC: < 0.06 µg/mL
[1]
  MIC: 1 µg/mL (≈ 2.22 µM)
Serratia marcescens
  MIC: > 128 µg/mL
Streptococcus pyogenes
  MIC: 0.125 µg/mL (≈ 0.278 µM)
Staphylococcus aureus
  MIC: 16 µg/mL (≈ 35.6 µM)
Enterococcus faecalis
  MIC: > 128 µg/mL
Shigella
  MIC: 0.5 µg/mL (≈ 1.11 µM)

## COc1ccc(C[n+]2ccc(N[C@@H]3C(=O)N4C(C(=O)[O-])=C(CSc5nnnn5C)CS[C@H]34)cc2)cc1OC
Escherichia coli
  MIC: 0.5 µg/mL (≈ 0.9 µM)
Klebsiella aerogenes
  MIC: 8 µg/mL (≈ 14.4 µM)
Enterobacter cloacae
  MIC: 64 µg/mL (≈ 115 µM)
Klebsiella pneumoniae
  MIC: 0.5 µg/mL (≈ 0.9 µM)
Morganella morganii
  MIC: 32 µg/mL (≈ 57.6 µM)
Pseudomonas aeruginosa
  MIC: > 64 µg/mL
Proteus mirabilis
  MIC: > 64 µg/mL
Proteus vulgaris
  MIC: 0.25 µg/mL (≈ 0.45 µM)
[1]
  MIC: 0.5 µg/mL (≈ 0.9 µM)
Serratia marcescens
  MIC: 64 µg/mL (≈ 115 µM)
Streptococcus pyogenes
  MIC: 0.125 µg/mL (≈ 0.225 µM)
Staphylococcus aureus
  MIC: 8 µg/mL (≈ 14.4 µM)
Enterococcus faecalis
  MIC: > 64 µg/mL
Shigella
  MIC: 0.25 µg/mL (≈ 0.45 µM)

## Cn1nnnc1SCC1=C(C(=O)[O-])N2C(=O)[C@@H](Nc3cc[n+](CCc4ccccc4)cc3)[C@H]2SC1
Escherichia coli
  MIC: 4 µg/mL (≈ 7.85 µM)
Klebsiella aerogenes
  MIC: 64 µg/mL (≈ 126 µM)
Enterobacter cloacae
  MIC: 8 µg/mL (≈ 15.7 µM)
Klebsiella pneumoniae
  MIC: 1 µg/mL (≈ 1.96 µM)
Morganella morganii
  MIC: > 128 µg/mL
Pseudomonas aeruginosa
  MIC: > 128 µg/mL
Proteus mirabilis
  MIC: > 128 µg/mL
Proteus vulgaris
  MIC: > 128 µg/mL
[1]
  MIC: 1 µg/mL (≈ 1.96 µM)
Serratia marcescens
  MIC: > 128 µg/mL
Streptococcus pyogenes
  MIC: < 0.5 µg/mL
Staphylococcus aureus
  MIC: 4 µg/mL (≈ 7.85 µM)
Enterococcus faecalis
  MIC: > 128 µg/mL
Shigella
  MIC: < 0.5 µg/mL

## COC(=O)c1ccc(NC2C(=O)N3C(C(=O)[O-])=C(CSc4nnnn4C)CSC23)[n+](C)c1 (stereo not given)
Escherichia coli
  MIC: > 128 µg/mL
Klebsiella aerogenes
  MIC: > 128 µg/mL
Enterobacter cloacae
  MIC: > 128 µg/mL
Klebsiella pneumoniae
  MIC: > 128 µg/mL
Morganella morganii
  MIC: > 128 µg/mL
Pseudomonas aeruginosa
  MIC: > 128 µg/mL
Proteus mirabilis
  MIC: > 128 µg/mL
Proteus vulgaris
  MIC: > 128 µg/mL
[1]
  MIC: 128 µg/mL (≈ 268 µM)
Serratia marcescens
  MIC: > 128 µg/mL
Streptococcus pyogenes
  MIC: 16 µg/mL (≈ 33.5 µM)
Staphylococcus aureus
  MIC: > 128 µg/mL
Enterococcus faecalis
  MIC: > 128 µg/mL
Shigella
  MIC: > 128 µg/mL
